Data reported in article PMC8567357 (ACS Omega, 2021).
Like-named read-outs stand apart in the source and are kept apart here.

Legend:
[1] = DPPH radical scavenging effect; conditions: for IC50: read-out: DPPH mean IC50
Outline: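 Ethanolic DPPH was mixed with an equal volume of each sample concentration, shaken, and kept 1 h at room temperature in the dark. Residual DPPH absorbance was read at 519 nm against a control without test compound. BHT was the positive control. Scavenging % was calculated from compound and control absorbances. IC50 was taken from the scavenging-versus-concentration plot. Values are means of two determinations ± SD.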

[2] = target: Pyruvate Dehydrogenase Kinase-1 (PDK-1) (Homo sapiens, UniProt Q15118); experiment: Pyruvate dehydrogenase kinase; type: biochemical; conditions: for inhibition at 100 µg/mL: read-out: PDK-1 mean inhibitory % ± SD
Outline: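 PDK-1 activity measured by the Kinase-Glo luminescent method. Wells held 10× assay buffer (250 mM Tris–HCl, 50 mM MgCl₂, 5 mM EGTA, 10 mM EDTA, 10 mM DTT), test compound (25–300 μg), and added solutions of PDH E1 (10 μM), ATP (10 μM) and PDK-1 (20 μM) in KCl/K₃PO₄/MgCl₂ buffer. Incubated 30 min at 37 °C, then Kinase-Glo reagent for 10 min at room temperature, and luminescence read. Controls: PBS or 1% DMSO; sodium dichloroacetate 1000 μM as reference. Mean ± SD of two replicates.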

[3] = target: purified recombinant human LDHA protein (Homo sapiens, UniProt P00338); experiment: Lactate dehydrogenase; type: biochemical; conditions: for inhibition at 100 µg/mL: read-out: LDHA mean inhibitory % ± SD
E. coli (ATCC 25922) = experiment: Antibacterial assay; type: cell-based; conditions: Escherichia coli
Outline: (§1)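 Hospital-collected standard isolates were grown fresh on nutrient agar and suspended in nutrient broth to 0.5 McFarland. Test compound was mixed with 2 × 10⁷ CFU/mL in sterile BHI and shaken 60 min at 37 °C. Samples were serially diluted in BHI, plated, and incubated 24 h at 37 °C. Residual CFU were compared with the initial inoculum. IC50 is the mean of two measurements. Ampicillin was the positive reference.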

[4] = test system: Enterococcus faecalis (ATCC 29122); experiment: Antibacterial assay; type: cell-based; conditions: ATCC29122, read-out: Enterococcus faecalis mean IC50 (μM)
Outline: as §1

Cytotoxicity assay [5] = type: cell-based, human; conditions: human, LoVo cells (colorectal cancer cell line)
Outline: (§2)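 ATCC-sourced cells were cultured 24 h at 37 °C in 5% CO₂ with test compound (25, 50, 75, 100, 200, 400 μg) diluted in DMEM with 10% FBS. LDH released into the supernatant was measured by end-point ELISA, with OD read at 550 nm. Controls were 0.1% Triton X-100 (positive) and medium alone (negative). Viability is % OD relative to control, at 100 μg final, mean ± SD (n = 2). IC50 was taken from the viability-versus-concentration plot.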

Cytotoxicity assay [6] = type: cell-based, human; conditions: human, HCT-116 cells (colorectal cancer cell line)
Outline: as §2

LoVo cells = experiment: Cytotoxicity assay; type: cell-based, human; conditions: for IC50: Homo sapiens, LoVo
Outline: as §2

HCT-116 cells = experiment: Cytotoxicity assay; type: cell-based, human; conditions: for IC50: Homo sapiens
Outline: as §2

[7] = ATCC25922, read-out: E. coli mean IC50 (μM)
[8] = ATCC25922, read-out: E. coli mean IC50 (μg/mL) ± SD
[9] = PDK1 IC50 (μg/mL) ± SD, mean of two determinations
[10] = LDHA IC50 (μg/mL) ± SD, mean of two determinations
[11] = read-out: LoVo cells mean IC50 (μM)
[12] = read-out: LoVo cells mean IC50 (μg/mL) ± SD
[13] = HCT-116, read-out: HCT-116 mean IC50 (μM)
[14] = HCT-116, read-out: HCT-116 mean IC50 (μg/mL) ± SD

Pyruvate Dehydrogenase Kinase-1 (PDK-1), sequence (Q15118 29-436): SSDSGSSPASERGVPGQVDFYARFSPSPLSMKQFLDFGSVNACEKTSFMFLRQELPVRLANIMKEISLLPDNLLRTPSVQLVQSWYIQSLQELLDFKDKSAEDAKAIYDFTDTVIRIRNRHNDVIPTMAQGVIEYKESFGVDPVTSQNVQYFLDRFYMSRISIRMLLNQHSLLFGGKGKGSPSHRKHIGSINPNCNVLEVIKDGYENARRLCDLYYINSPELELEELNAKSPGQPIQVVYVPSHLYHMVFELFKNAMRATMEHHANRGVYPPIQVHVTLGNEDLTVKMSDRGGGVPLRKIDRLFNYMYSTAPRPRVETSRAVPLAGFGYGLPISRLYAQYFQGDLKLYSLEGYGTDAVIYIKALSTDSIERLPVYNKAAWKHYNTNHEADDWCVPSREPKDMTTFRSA

Molecule	DPPH mean IC50 (μg/mL) ± SD [1] [µg/mL]	IC50 [1] [mM]	inhibition at 100 µg/mL [2] [%]	inhibition at 100 µg/mL [3] [%]	IC50 (E. coli (ATCC 25922); [7]) [µM]	IC50 (E. coli (ATCC 25922); [8]) [µg/mL]	IC50 [4] [µM]	IC50 ([2]; PDK1 IC50 (μM)) [µM]	IC50 [2, 9] [µM]	viability at 24 h, 100 μg/mL (Cytotoxicity assay [5]) [%]	viability at 24 h, 100 μg/mL (Cytotoxicity assay [6]) [%]	IC50 ([3]; LDHA IC50 (μM)) [µM]	IC50 [3, 10] [µM]	IC50 (LoVo cells; [11]) [µM]	IC50 (LoVo cells; [12]) [µg/mL]	IC50 (HCT-116 cells; [13]) [µM]	IC50 (HCT-116 cells; [14]) [µg/mL]	mean % of viable LoVo cells (positive control) (LoVo cells; 0.1% in assay medium) [%]	mean % of viable HCT-116 cell (positive control) (HCT-116 cells; 0.1% in assay medium) [%]
N#Cc1c(N)sc2c1CCCC2 [1c, 2-amino-4,5,6,7-tetrahydro-benzo[b]thiophene-3-carbonitrile]	332.5 ± 17.68	1.87	11.2 ± 3.18	23.1 ± 3.05	147	26.2 ± 1.06	119												
CCOC(=O)Nc1sc2c(c1C(=O)OCC)CCC(c1ccccc1)C2 (stereo not drawn) [3a, Ethyl 2-((Ethoxycarbonyl)amino)-6-phenyl-4,5,6,7-tetrahydrobenzo[b]thiophene-3-carboxylate]	665.0 ± 21.21	1.78	21.5 ± 2.4	28.8 ± 2.06	72.4	27.1 ± 0.35	102												
CCOC(=O)c1c(NC(=O)c2cccs2)sc2c1CCC(c1ccccc1)C2 (stereo not drawn) [3e, Ethyl 6-Phenyl-2-(thiophene-2-carboxamido)-4,5,6,7-tetrahydrobenzo[b] thiophene-3-carboxylate]	595.0 ± 21.21	1.45	18.4 ± 1.98	18.4 ± 1.98	89.4	36.8 ± 1.7	90.6												
CCOC(=O)c1c(NC(=O)CN2CCOCC2)sc2c1CCC(c1ccccc1)C2 (stereo not drawn) [5a, Ethyl 2-(2-Morpholinoacetamido)-6-phenyl-4,5,6,7-tetrahydrobenzo[b]thiophene-3-carboxylate]	440.0 ± 28.28	1.03	41 ± 2.83	30.8 ± 1.7	62.8	26.9 ± 0.57	62.2												
Cc1cc(C(C)(C)C)c(O)c(C(C)(C)C)c1 [BHT, butylated hydroxy toluene, reference compound]	54.0 ± 5.66	0.245																	
CC1(C)S[C@@H]2[C@H](NC(=O)[C@H](N)c3ccccc3)C(=O)N2[C@H]1C(=O)O [ampicillin, reference compound]					58	20.2 ± 1.77	36.5												
CCOC(=O)c1c(N)sc2c1CCC(c1ccccc1)C2 (stereo not drawn) [compound 1a, 2-amino-6-phenyl-4,5,6,7-tetrahydrobenzo[b]thiophene-3-carboxylic acid ethyl ester]	390.5 ± 13.44	1.3	12.3 ± 1.91	19.2 ± 3.18	82.6	24.9 ± 0.99	146												
N#Cc1c(N)sc2c1CCC(c1ccccc1)C2 (stereo not drawn) [compound 1b, 2-amino-6-phenyl-4,5,6,7-tetrahydrobenzo[b]thiophene-3-carbonitrile]	110.0 ± 14.14	0.432	87 ± 2.83	74.1 ± 2.97			83.4	224	224	56.5 ± 0.71	53.5 ± 2.12	252	252						
CCOC(=O)Nc1sc2c(c1C#N)CCC(c1ccccc1)C2 (stereo not drawn) [compound 3b, Ethyl (3-Cyano-6-phenyl-4,5,6,7-tetrahydrobenzo[b]thiophen-2-yl)carbamate]	130.0 ± 14.14	0.398	51.5 ± 3.54	19.3 ± 0.85			83.5	302	302	35.5 ± 2.12	28 ± 1.41	892	891	250	81.5 ± 3.54	218	71 ± 2.83		
N#Cc1c(N2C(=O)CCC2=O)sc2c1CCC(c1ccccc1)C2 (stereo not drawn) [compound 7, 2-(2,5-Dioxopyrrolidin-1-yl)-6-phenyl-4,5,6,7-tetrahydrobenzo[b]thiophene-3-carbonitrile]	222.5 ± 17.68	0.661	35.9 ± 4.1	48.8 ± 5.3	82.9	27.9 ± 2.26	83.5	428	428	51.5 ± 2.12	47.2 ± 1.06	276	276	323	108 ± 3.54	288	97 ± 2.83		
CN(C)C=Nc1sc2c(c1C#N)CCC(c1ccccc1)C2 (stereo not drawn) [compound 9, N′-(3-Cyano-6-phenyl-4,5,6,7-tetrahydrobenzo[b]thiophen-2-yl)-N,N-dimethyl Formamidine]	210.0 ± 28.28	0.679	36.5 ± 2.12	32.6 ± 2.33	94.9	29.4 ± 1.2	111			71.8 ± 2.55	69 ± 1.41			642	198 ± 4.95	524	162 ± 4.24		
COc1ccc(C=Nc2sc3c(c2C#N)CCCC3)cc1O [compound 11, 2-((3-Hydroxy-4-methoxybenzylidene)amino)-4,5,6,7-tetrahydrobenzo[b]thiophene-3-carbonitrile]	332.5 ± 17.68	1.06	23.7 ± 2.4	29.6 ± 1.98	181	56.6 ± 1.98	126			63.8 ± 1.77	60.5 ± 2.12			474	148 ± 4.24	403	126 ± 4.25		
Triton X-100 [reference compound]																		0.00	0.00
